Calls of active or inactive are those of the source. The calls are words filed in the database; no cut-off is given here.
Experiments:
Homo sapiens = organism: Homo sapiens; assay: Selectivity index, ratio of Ki for displacement of 3[H]-CP55940 from human recombinant CB1 receptor expressed in HEK293 cell membranes to Ki for displacement of 3[H]-CP55940 from human recombinant CB2 receptor expressed in HEK293 cell membranes
Cannabinoid receptor 1 [1] = molecular target: T1, Cannabinoid receptor 1 (Homo sapiens, UniProt P21554); assay: Displacement of 3[H]-CP55940 from human recombinant CB1 receptor expressed in HEK293 cell membranes measured after 90 mins by Cheng-Prusoff equation analysis
Cannabinoid receptor 2 [2] = molecular target: T2, Cannabinoid receptor 2 (Homo sapiens, UniProt P34972); assay: Displacement of 3[H]-CP55940 from human recombinant CB2 receptor expressed in HEK293 cell membranes measured after 90 mins by Cheng-Prusoff equation analysis
Cholinesterase [3] = molecular target: T3, Cholinesterase (Homo sapiens, UniProt P06276); assay: Inhibition of human recombinant BuChE at 25 uM using butyrylthiocholine iodide as substrate preincubated for 20 mins followed by substrate addition by Ellman's spectrophotometric method relative to control
Cannabinoid receptor 1 [4] = molecular target: T1, Cannabinoid receptor 1; assay: Displacement of 3[H]-CP55940 from human recombinant CB1 receptor expressed in HEK293 cell membranes measured after 90 mins
Cannabinoid receptor 2 [5] = molecular target: T2, Cannabinoid receptor 2; assay: Displacement of 3[H]-CP55940 from human recombinant CB2 receptor expressed in HEK293 cell membranes measured after 90 mins
Cholinesterase [6] = molecular target: T3, Cholinesterase; assay: Inhibition of human recombinant BuChE using butyrylthiocholine iodide as substrate preincubated for 20 mins followed by substrate addition by Ellman's spectrophotometric method
N9 [7] = assay: Immunomodulatory activity in LPS-induced mouse N9 cells assessed as reduction in iNOS expression at 5 uM after 24 hrs by Western blotting analysis relative to control; format: functional; settings: N9, 24 h
Method in brief: (§1)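 N9 microglia on poly-L-lysine in DMEM high glucose with 10% FBS, plated 2.5×10^5 cells/35 mm dish. Activated with LPS 100 ng/mL together with 0, 5 or 10 µM compound in serum-free DMEM for 24 h. Lysates run on 12.5% SDS-PAGE and immunoblotted for iNOS or TREM2, with GAPDH as loading control, ECL detection. Densitometry given as % of LPS alone, three experiments.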

SH-SY5Y [8] = assay: Cytotoxicity against human SH-SY5Y cells assessed as effect on cell viability up to 5 uM after 24 hrs by MTT assay; format: cell-based
Method in brief: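 SH-SY5Y cells grown in DMEM with 10% FBS, 2 mM L-glutamine and penicillin/streptomycin, seeded 2×10^4 cells/well, 24 h, then exposed 24 h to 1.25–40 µM. Viability read as MTT reduction: MTT 0.5 mg/mL in HBSS 2 h at 37 °C, formazan dissolved in isopropanol, absorbance 570 nm (reference 690 nm).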

N9 [9] = assay: Immunomodulatory activity in LPS-induced mouse N9 cells assessed as reduction in TREM2 expression at 5 uM after 24 hrs by Western blotting analysis relative to control; format: functional, cell-based; method in brief: as §1
SH-SY5Y [10] = assay: Neuroprotection against amyloid beta (1 to 42) induced toxicity in human SH-SY5Y cells after 4 hrs by MTT assay; format: functional, cell-based
Method in brief: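 SH-SY5Y cells seeded 3×10^4/well, 24 h, then treated 4 h with Aβ1-42 oligomers (10 µM) plus compound at 0.625–5.0 µM. Read by MTT formazan exocytosis assay: MTT 0.5 mg/mL in HBSS 1 h at 37 °C, intracellular formazan dissolved in 1% Tween 20, absorbance 570 nm (reference 690 nm). At least three independent experiments.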

N9 [11] = assay: Downregulation of total GAPDH in LPS-induced mouse N9 cells at 5 uM after 24 hrs by Western blotting analysis; format: ADME, cell-based; settings: n9, 24 h; method in brief: as §1
Cannabinoid receptor 2 [12] = molecular target: T2, Cannabinoid receptor 2; assay: Inverse agonist activity at recombinant human CB2R expressed in CHOK1 cells assessed as increase in NKH477-stimulated intracellular cAMP levels after 30 mins by chemiluminescent based cAMP Hunter assay; format: functional, cell-based
Method in brief: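 CHO-K1 cells stably expressing human CB2R, 30,000 cells/well, held overnight. Compound dose-response with NKH-477 (forskolin analogue, 25 µM) for 30 min at 37 °C. cAMP measured by enzyme-fragment-complementation chemiluminescence. Normalized with NKH-477 alone = 100%. Three independent experiments in triplicate, mean ± SEM.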

Cannabinoid receptor 2 [13] = molecular target: T2, Cannabinoid receptor 2; assay: Inverse agonist activity at recombinant human CB2R expressed in CHOK1 cells assessed as increase in NKH477-stimulated intracellular cAMP levels preincubated for 15 mins followed by CB2 agonist JWH-133 addition and measured after 30 mins by chemiluminescent based cAMP Hunter assay; format: functional, cell-based
Cannabinoid receptor 2 [14] = molecular target: T2, Cannabinoid receptor 2; assay: Potency index, ratio of SR144528 Ki to compound Ki for displacement of 3[H]-CP55940 from human recombinant CB2
Cholinesterase [15] = molecular target: T3, Cholinesterase; assay: Potency index, ratio of galanthamine IC50 to compound IC50 for inhibition of human recombinant BuChE

T1 sequence (P21554 whole entry): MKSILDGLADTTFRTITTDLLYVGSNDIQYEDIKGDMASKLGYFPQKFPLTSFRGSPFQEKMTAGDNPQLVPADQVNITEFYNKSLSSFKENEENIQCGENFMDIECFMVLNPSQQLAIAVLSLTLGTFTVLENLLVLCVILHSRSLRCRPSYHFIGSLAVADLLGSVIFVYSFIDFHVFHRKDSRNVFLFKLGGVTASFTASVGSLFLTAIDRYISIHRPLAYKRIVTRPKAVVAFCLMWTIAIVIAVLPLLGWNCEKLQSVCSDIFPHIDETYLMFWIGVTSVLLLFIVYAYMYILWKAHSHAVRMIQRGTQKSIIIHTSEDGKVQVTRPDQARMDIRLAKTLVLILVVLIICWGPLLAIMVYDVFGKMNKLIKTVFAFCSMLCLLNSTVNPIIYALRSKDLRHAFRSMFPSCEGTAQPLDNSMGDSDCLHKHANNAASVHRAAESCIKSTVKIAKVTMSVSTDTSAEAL
T2 sequence (P34972 whole entry): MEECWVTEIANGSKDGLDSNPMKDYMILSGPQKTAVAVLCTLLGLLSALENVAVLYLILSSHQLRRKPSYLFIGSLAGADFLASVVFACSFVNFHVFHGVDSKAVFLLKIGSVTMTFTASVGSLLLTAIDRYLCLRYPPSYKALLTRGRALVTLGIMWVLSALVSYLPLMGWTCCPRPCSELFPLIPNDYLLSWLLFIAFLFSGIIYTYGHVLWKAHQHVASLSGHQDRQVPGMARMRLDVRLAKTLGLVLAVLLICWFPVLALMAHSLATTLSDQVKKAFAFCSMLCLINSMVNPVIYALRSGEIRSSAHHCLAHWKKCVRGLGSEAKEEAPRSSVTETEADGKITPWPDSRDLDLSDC
T3 sequence (P06276 whole entry): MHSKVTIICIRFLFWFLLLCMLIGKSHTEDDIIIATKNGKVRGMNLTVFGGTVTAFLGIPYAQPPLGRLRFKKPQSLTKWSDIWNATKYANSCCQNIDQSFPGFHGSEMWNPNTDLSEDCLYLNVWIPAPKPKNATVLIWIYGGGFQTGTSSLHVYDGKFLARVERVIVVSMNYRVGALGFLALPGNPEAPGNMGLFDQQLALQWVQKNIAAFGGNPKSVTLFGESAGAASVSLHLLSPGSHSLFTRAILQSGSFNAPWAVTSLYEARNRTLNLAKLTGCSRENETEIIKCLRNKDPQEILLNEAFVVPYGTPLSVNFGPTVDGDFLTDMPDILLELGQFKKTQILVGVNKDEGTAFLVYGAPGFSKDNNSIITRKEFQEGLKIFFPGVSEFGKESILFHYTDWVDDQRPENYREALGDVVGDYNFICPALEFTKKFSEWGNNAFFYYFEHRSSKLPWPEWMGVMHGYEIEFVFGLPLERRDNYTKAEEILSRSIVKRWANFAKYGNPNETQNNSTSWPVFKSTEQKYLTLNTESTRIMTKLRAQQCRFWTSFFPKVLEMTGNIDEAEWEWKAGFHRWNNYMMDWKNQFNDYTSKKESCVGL

Structure (SMILES) | Ratio Ki (Homo sapiens) | Ki (Cannabinoid receptor 1 [1]) [µM] | Ki (Cannabinoid receptor 2 [2]) [µM] | inhibition (Cholinesterase [3]) [%] | IC50 (Cannabinoid receptor 1 [4]) [µM] | IC50 (Cannabinoid receptor 2 [5]) [µM] | IC50 (Cholinesterase [6]) [µM] | inhibition at 5 µM (N9 [7]) [%] | Activity (SH-SY5Y [8]) | Activity (N9 [9]) | Activity (SH-SY5Y [10]) | Activity (N9 [11]) | Activity (Cannabinoid receptor 2 [12]) | Activity (Cannabinoid receptor 2 [13]) | Ratio Ki (Cannabinoid receptor 2 [14]) | Ratio IC50 (Cholinesterase [15])
COc1ccc(-c2oc3ccccc3c2C(=O)c2ccc(NCc3ccccn3)cc2)cc1 | > 7.5 | > 10 | 1.34 | 15.3 | > 10 | 5.09 | – | – | – | – | – | – | – | – | – | –
CCCCCNc1ccc(C(=O)c2c(-c3ccc(OC)cc3)oc3ccccc23)cc1 | 1.1 | 0.08 | 0.07 | 72.2 | 0.3 | 0.26 | 3.9 | – | – | – | – | – | – | – | – | –
COc1ccc(-c2oc3ccccc3c2C(=O)c2ccc(NCc3ccc(F)cc3)cc2)cc1 | 39 | 0.78 | 0.02 | 60.8 | 3.21 | 0.07 | – | 83 | Non-Toxic | inactive | Dose-dependent effect | – | – | – | – | –
CN(CCCCCCCOc1ccc(-c2oc3ccccc3c2C(=O)c2ccccc2)cc1)Cc1ccccc1 | – | – | – | – | – | – | – | – | – | – | – | Toxic | – | – | – | –
COc1ccc(-c2oc3ccccc3c2C(=O)c2ccc(NCC3CC3)cc2)cc1 | 4.3 | 0.47 | 0.11 | 22.4 | 1.67 | 0.41 | – | – | – | – | – | – | – | – | – | –
COc1ccc(-c2oc3ccccc3c2C(=O)c2ccc(OCCN(C)Cc3ccccc3)cc2)cc1 | 0.6 | 0.43 | 0.69 | 65 | 1.52 | 2.63 | 14 | – | – | – | – | – | – | – | – | –
COc1ccc(-c2oc3ccccc3c2C(=O)c2ccc(NCc3cc(F)cc(F)c3)cc2)cc1 | > 33 | > 10 | 0.3 | < 10 | > 10 | 1.15 | – | – | – | – | – | – | – | – | – | –
COc1ccc(CNc2ccc(C(=O)c3c(-c4ccc(OC)cc4)oc4ccccc34)cc2)cc1 | > 10 | > 10 | 1.02 | < 10 | > 10 | 3.86 | – | – | – | – | – | – | – | – | – | –
COc1ccc(-c2oc3ccccc3c2C(=O)c2ccc(N(Cc3ccccc3)Cc3ccccc3)cc2)cc1 | > 11 | > 10 | 0.92 | 30.9 | > 10 | 3.64 | – | – | – | – | – | – | – | – | – | –
COc1ccc(-c2oc3ccccc3c2C(=O)c2ccc(OCCCN(C)Cc3ccccc3)cc2)cc1 | 4.2 | 0.5 | 0.12 | 35 | 2.06 | 0.44 | 135 | – | – | – | – | – | – | – | – | –
COc1ccc(-c2oc3ccccc3c2C(=O)c2ccc(NCc3ccccc3)cc2)cc1 | > 59 | > 10 | 0.17 | < 10 | > 10 | 0.66 | – | – | – | – | – | – | – | – | – | –
CCCCCCCNc1ccc(C(=O)c2c(-c3ccc(OC)cc3)oc3ccccc23)cc1 | 4 | 1.66 | 0.41 | 30.2 | 5.84 | 1.54 | – | – | – | – | – | – | – | – | – | –
COc1ccc(-c2oc3ccccc3c2C(=O)c2ccc(N(Cc3ccc(F)cc3)Cc3ccc(F)cc3)cc2)cc1 | > 23 | > 10 | 0.43 | 75 | > 10 | 1.65 | 6.03 | – | – | – | – | – | – | – | – | –
COc1ccc(-c2oc3ccccc3c2C(=O)c2ccc(OCCCCN(C)Cc3ccccc3)cc2)cc1 | – | 0.86 | > 10 | 35.2 | 3.52 | > 10 | 219 | – | – | – | – | – | – | – | – | –
COc1ccc(-c2oc3ccccc3c2C(=O)c2ccc(NCc3ccc(C#N)cc3)cc2)cc1 | 130 | 2.6 | 0.02 | < 10 | 9.12 | 0.09 | – | – | – | – | – | – | – | – | – | –
COc1ccc(-c2oc3ccccc3c2C(=O)c2ccc(N(C)Cc3ccc(F)cc3)cc2)cc1 | 7.4 | 0.02 | 0.0027 | < 10 | 0.08 | 0.01 | – | 60 | Non-Toxic | inactive | – | – | Active | Dose-dependent effect | 600 | –
COc1ccc(-c2oc3ccccc3c2C(=O)c2ccc(OCCCCCN(C)Cc3ccccc3)cc2)cc1 | – | 1.76 | > 10 | > 90 | 7.2 | > 10 | 1.09 | – | – | – | – | – | – | – | – | 19
COc1ccc(-c2oc3ccccc3c2C(=O)c2ccc(N(Cc3cc(F)cc(F)c3)Cc3cc(F)cc(F)c3)cc2)cc1 | – | > 10 | > 10 | 67 | > 10 | > 10 | 11.7 | – | – | – | – | – | – | – | – | –
COc1ccc(-c2oc3ccccc3c2C(=O)c2ccc(-n3cc(COc4cccc(F)c4)nn3)cc2)cc1 | – | > 10 | > 10 | < 10 | > 10 | > 10 | – | – | – | – | – | – | – | – | – | –

From ChEMBL document CHEMBL4364258, “Discovery of novel benzofuran-based compounds with neuroprotective and immunomodulatory properties for Alzheimer's disease treatment” (Eur J Med Chem, 2019)
